# Assay results reported in ChEMBL document CHEMBL2311335, “Increased hydrophobicity and estrogenic activity of simple phenols with silicon and germanium-containing substituents” (J Med Chem, 2013).
# Activity calls are given as the source filed them. The calls are words filed in the database; no cut-off is given here.
# What was measured:
# [1] = tested on: MCF7; assay: Estrogenic activity in human MCF7 cells assessed as cell proliferation after 7 days by WST-8 assay; assay type: functional, cell-based
# How it was run: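 Cells were seeded at 1.2 × 10³ per well in the same medium. Proliferation was read by WST-8 (2 h, absorbance at 450 nm). Viable cell number was plotted against log concentration and EC₅₀ taken from a sigmoidal fit.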
# [2] = Octanol-water partition coefficient, log P of the compound by HPLC analysis
# [3] = tested on: MCF7; assay: Estrogenic activity in human MCF7 cells assessed as cell proliferation at 10^-12 M to 10^-6 M after 7 days by WST-8 assay relative to estradiol; assay type: functional
# [4] = biological target: Estrogen receptor (Homo sapiens) (UniProt P03372); assay: (§1) Displacement of [3H]estradiol from human recombinant ER after 14 to 18 hrs by scintillation counting analysis
# How it was run: (§2)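 Recombinant human ER was diluted in binding buffer (50 mM Tris pH 7.5, 10% glycerol, 0.1 mM BHA, 10 mM mercaptoethanol, 0.5% yeast extract) to 2–4 nM. It was incubated refrigerated for 14–18 h with 10⁻⁸ M [³H]estradiol final and 10⁻⁴–10⁻⁸ M competitor in DMSO. Bound ligand was captured on hydroxylapatite for 15 min at 0 °C, washed three times with Tris pH 7.3, and counted by scintillation. Run in duplicate.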
# [5] = biological target: Estrogen receptor (Homo sapiens) (UniProt P03372); assay: (§3) Agonist activity at ER in human T47D-Kbluc cells at 10^-14 to 10^-7 M after 24 hrs by luciferase reporter gene assay; assay type: cell-based
# How it was run: (§4)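 After 24 h at 37 °C, compounds were added at 10⁻¹⁴ to 10⁻⁷ M final in 0.1% DMSO final. After a further 24 h, Steady-Glo was added and luminescence read after 5 min.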
# [6] = Dissociation constant, pKa of the compound
# [7] = biological target: T1, Estrogen receptor (Homo sapiens) (UniProt P03372); assay: as §1; how it was run: as §2; remark: listed apart in the source
# T1 sequence (whole entry): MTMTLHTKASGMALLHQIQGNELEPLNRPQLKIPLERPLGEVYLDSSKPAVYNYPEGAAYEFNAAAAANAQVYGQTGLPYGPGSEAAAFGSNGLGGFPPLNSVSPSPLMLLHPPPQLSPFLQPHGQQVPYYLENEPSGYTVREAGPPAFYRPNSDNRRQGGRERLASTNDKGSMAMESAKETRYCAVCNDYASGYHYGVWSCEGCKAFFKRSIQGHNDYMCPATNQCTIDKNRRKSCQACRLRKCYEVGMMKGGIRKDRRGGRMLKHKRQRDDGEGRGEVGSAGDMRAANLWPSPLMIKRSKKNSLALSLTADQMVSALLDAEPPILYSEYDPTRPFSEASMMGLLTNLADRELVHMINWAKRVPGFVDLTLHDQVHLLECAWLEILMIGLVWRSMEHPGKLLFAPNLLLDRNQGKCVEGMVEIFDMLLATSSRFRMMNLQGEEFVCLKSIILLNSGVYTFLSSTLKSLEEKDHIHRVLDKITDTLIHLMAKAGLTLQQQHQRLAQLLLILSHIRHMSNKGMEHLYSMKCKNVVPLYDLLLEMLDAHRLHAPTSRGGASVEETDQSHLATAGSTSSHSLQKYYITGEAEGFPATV
# [8] = biological target: T1, Estrogen receptor (Homo sapiens); assay: as §3; assay type: cell-based; how it was run: as §4; remark: listed apart in the source
# [9] = biological target: T1, Estrogen receptor (Homo sapiens); assay: Displacement of [3H]estradiol from human recombinant ER at 10^-8 to 10^-7 M after 14 to 18 hrs by scintillation counting analysis; details: in the assay text read “10^-8 to 10^-4 M” for “10^-8 to 10^-7 M”; how it was run: as §2
Compound,"EC50 ([1]; Homo sapiens, MCF7, 168 h) [µM]",logP [2],further results
CCC(C)(C)c1ccc(O)cc1,0.19,4.04,–
CC[Si](C)(C)c1ccc(O)cc1,0.041,4.64,–
Oc1ccc([Si](c2ccccc2)(c2ccccc2)c2ccccc2)cc1,–,6.83,"Emax ([3]; MCF7, 168 h): 29%"
4-Triethylgermylphenol [listing 1 of 2 here],–,–,inhibition [4]: Dose-dependent effect; Activity [5]: Active
C[Si](C)(c1ccccc1)c1ccc(O)cc1,0.016,4.91,–
CC(C)(C)c1ccc(O)cc1,0.87,–,–
Oc1ccc(C(c2ccccc2)(c2ccccc2)c2ccccc2)cc1,–,6.25,"Emax ([3]; MCF7, 168 h): 16%"
C[Si](C)(C)c1ccc(O)cc1,0.063,4.12,pKa [6]: 10.1
CC[Si](CC)(CC)c1ccc(O)cc1,0.0034,5.69,inhibition [7]: Dose-dependent effect; Activity [8]: Active
CC(C)(c1ccccc1)c1ccc(O)cc1,0.038,4.31,–
CCC(CC)(CC)c1ccc(O)cc1,0.023,5.03,inhibition [9]: Active; Activity [8]: Active
4-Triethylgermylphenol [listing 2 of 2 here],–,5.71,EC50 ([1]; mcf7): 0.0021 µM
4-Triphenylgermylphenol [listing 1 of 2 here],–,–,Emax [3]: 47%
4-Trimethylgermylphenol,–,4.11,EC50 ([1]; mcf7): 0.1 µM; pKa [6]: 10.2
4-Triphenylgermylphenol [listing 2 of 2 here],–,6.97,–
